Laboratory results as given in ChEMBL document CHEMBL4513216, “Probing the Open Global Health Chemical Diversity Library for Multistage-Active Starting Points for Next-Generation Antimalarials” (ACS Infect Dis, 2020).

assay: Toxicity liver stage against HepG2, at 10uM; format: cell-based; parameters: test concentration 10 uM, cell line HepG2-A16-CD81EGFP; conditions: human, HepG2-A16-CD81EGFP cells; read-out: INHIBITION
How it was run: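 Uninfected HepG2-A16-CD81EGFP cells, 3 × 10^3 per well, 1536-well, plated on prespotted compound at 10 μM final, parasite-free screening media added to match infected plates; puromycin 10 μM positive, DMSO 0.5% negative; run in parallel with 48 h PbLuc assay at 37 °C, 5% CO2; viability by CellTiter-Glo luminescence, normalized to controls.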

Structure (SMILES) | cytotoxicity at 10 µM
COc1ccc(-c2cnc3c(c2)CN(C2CC2)C(=O)CCN3)cc1 | 4.09%
CCN1CC(C)(C)CN(C(=O)CCc2ccccc2)CC1=O | 0.305%
O=C(COc1ccccc1F)NCCC(O)c1ccco1 (configuration not stated) | -4.18%
O=C(Nc1ccc2c(c1)OCO2)N1CCN(CCn2ccnc2)CC1 | -14.2%
CC(=O)NCc1noc2c1CN(Cc1cccs1)CC2 | -5.18%
CC1=Nc2c(c(=O)[nH]n2C(C)C)C(c2ccccc2)S1 (configuration not stated) | 5.53%
COc1ccc2nnc(CCCC(=O)NCCC3=CCCCC3)n2n1 | 2.73%
CCc1ccc(NC(=O)c2cnc(N3CCN(C)CC3)nc2C)cc1 | -15%
O=C1CC(c2ccco2)c2sc(C(=O)O)c(-c3ccccc3)c2N1 (configuration not stated) | 19.1%
COCc1cncc2c1CCN(C(=O)c1ccc(C)o1)C2 | 0.388%
CC(C)NC(=O)[C@@H]1CCO[C@@H]2CCN(c3ncccn3)C[C@H]21 | -7.6%
COCCNC(=O)[C@@H]1CC[C@@H]2[C@@H](CCN2Cc2cnn(C)c2)O1 | -12.2%
O=C(c1ccncc1F)N1CCN(CC2CC2)c2ncccc2C1 | 6.48%
CN1CCCCC1c1cncc(N2CCC(O)CC2)n1 (configuration not stated) | 2.54%
O=C(CC(SC1CCCCC1)C(=O)O)c1ccc(Cl)cc1 (configuration not stated) | 3.16%
CC(C)Cc1noc(CNc2ccccc2CC(=O)N(C)C)n1 | 0.489%
CCCC(C)(C)NC(=O)CCN1CCOC1=O | -8.94%
CNS(=O)(=O)c1ccccc1N1CCN(C(=O)NC(C)C)CC1 | 9.44%
COc1cc(NC(=O)NC2CCCC2)ccc1N1CCOC1=O | -7.09%
CN(Cc1ccsc1)C(=O)c1cc(S(=O)(=O)N(C)C)ccc1Cl | 15%
CCC(=O)NCC(=O)NCC(C)(C)c1cccc(Br)c1 | -2.32%

Structure (SMILES) | cytotoxicity at 10 µM
O=C(c1ccc(-n2ccnc2)nn1)N1CCCC1CCc1ccccc1 (configuration not stated) | 8.57%
CCc1nnc2ccc(NCC3(N4CCCCC4)CCOCC3)nn12 | -8.39%
CC1C(=O)Nc2cccnc2N1S(=O)(=O)c1ccc(C#N)c(Cl)c1 (configuration not stated) | -6.75%
CN1CCCN(C(=O)c2cccn2-c2ccc3c(c2)OCCO3)CC1 | 1.03%
CN(C)C(=O)C1CN(Cc2ccc(C#N)cc2)c2ccccc2O1 (configuration not stated) | 6.47%
Cc1cccc(OCc2nnc(SCC3CCCN(C)C3)o2)c1 (configuration not stated) | -2.8%
CNS(=O)(=O)c1ccc(C(=O)NC2CCOc3ccccc32)o1 (configuration not stated) | -9.26%
Cc1cccc(OCCC(=O)N(C)CCNS(C)(=O)=O)c1C | 3.35%
CS(=O)(=O)NCc1cc(-c2cc(F)cc(F)c2)nc(N2CCCC2)n1 | -1.53%
CCC[C@H]1CN(S(=O)(=O)c2ccc(Cl)cc2)C[C@@H]1NC(C)=O | -12.4%
CS(=O)(=O)N1CCC(c2nccn2Cc2ccccn2)CC1 | -14.6%
Cc1nn(C)c(C)c1CN1CCCC(c2ccc(C(=O)O)cc2)C1 (configuration not stated) | -8.82%
O=C(c1ncc[nH]1)N1CCC(n2cc(-c3ccccn3)nn2)CC1 | 4.95%
CC(C)c1nccc(CN(C)Cc2cccc(-n3cccn3)c2)n1 | -2.44%
CS(=O)(=O)Cc1nc(CCc2ccccc2)nn1-c1ccccn1 | 3.36%
CCCN(CC)Cc1ccc(C(=O)NCC2COCCO2)c(=O)[nH]1 (configuration not stated) | 4.78%
Cc1nonc1OCCNc1ncnc2sc3c(c12)CCNC3 | -1.69%
CCc1cnc(N)nc1NCCCN1CCCCC1CO (configuration not stated) | -0.0414%
Cc1ccc2[nH]c(C(=O)NCCCn3ccnn3)c(C)c2c1 | 5.36%
COc1cc(F)ccc1-c1ncccc1NC(=O)C(C)C | 1.23%
Cc1nn(C)cc1CNC(=O)c1cn(CCC2CCCCN2)nn1 (configuration not stated) | -6.15%

Structure (SMILES) | cytotoxicity at 10 µM
Cc1cc(C[C@@H]2COC[C@@H]2NC(=O)CN2CCCC2)on1 | -30.2%
COCc1cc(NCc2cc(F)ccc2F)n2nccc2n1 | -2.32%
CC(C)c1nc2c(n1C)CCN(Cc1nc(-c3ccco3)no1)C2 | -0.403%
CC(NC(=O)CCCC(=O)c1cccs1)c1nnc2n1CCC2 (configuration not stated) | -10.2%
Cc1cnn(CCNCc2nc(CNC(=O)c3ccccc3)no2)c1 | -5.92%
CC(C)c1nc2c(n1C)CCN(Cc1cccc(OCC(N)=O)c1)C2 | -7.24%
CCn1cc(CN2CCCN(C(=O)c3sc(C)nc3C)CC2)cn1 | -14.4%
Cc1ccc(-c2nc(CNCC3CN(C)CCO3)co2)c(C)c1 (configuration not stated) | -16.4%
CCc1ccc(CNC(=O)N2CCN(Cc3cc(C)on3)CC2)s1 | -7.03%
CCc1[nH]ncc1C(=O)N1CCCC(n2ccnc2C)C1 (configuration not stated) | -10.5%
CN(Cc1nnc(C2CC2)n1C)C1CCN(CCc2cnn(C)c2)C1 (configuration not stated) | -4.02%
COc1ccc(CC(=O)N2CCCC(n3cc(C)cn3)C2)c(OC)c1 (configuration not stated) | -8.66%
Cc1nc(CC(=O)N2CCCCC2Cn2cccn2)cs1 (configuration not stated) | -1.55%
CC(NC(=O)N(C)CCOc1ccccc1F)c1nncn1C (configuration not stated) | -9.92%
Cc1nccc(C(=O)N2CCCC2c2c(C)nn(C)c2C)n1 (configuration not stated) | -2.42%
Cc1ccccc1CNC(C)c1ccc(OCC(=O)NC2CC2)cc1 (configuration not stated) | -6.97%
Cc1cc(C)n(C2CN(CC(=O)NC3CCS(=O)(=O)C3)C2)n1 (configuration not stated) | -9.41%
Cc1nn(C)c(C)c1C1CCCN1CC(=O)NCc1ccco1 (configuration not stated) | -12.4%
O=C(COCCc1ccccc1)N1CCCC(n2cncn2)C1 (configuration not stated) | -27.8%
CN(Cc1ccccn1)C1CCCN(c2cccnn2)C1 (configuration not stated) | -13.4%
COc1cc(C(=O)N2CCCC(CNS(C)(=O)=O)C2)ccc1C (configuration not stated) | -21.6%

Structure (SMILES) | cytotoxicity at 10 µM
Cc1nn(C)c(C)c1CC(=O)N1CCCC(n2cccn2)C1 (configuration not stated) | -13.7%
Cc1noc(C2CCN(C(=O)c3ccc(N(C)C)nc3)CC2)n1 | -5.95%
Cc1noc(C2CCN(C(=O)CN(C)c3ccc(Cl)cn3)CC2)n1 | -6.98%
CC(Cn1ccnc1)NC(=O)NCCNC(=O)C(C)C (configuration not stated) | -3.51%
N#Cc1cn(C2CC2)c(=O)n(CC(O)c2ccc(OC(F)F)cc2)c1=O (configuration not stated) | -2.22%
CS(=O)(=O)N1CCCCCC1C1CCN(c2ncccn2)CC1 (configuration not stated) | -7.98%
CC(NC(=O)N1CCCN(Cc2cccs2)CC1)c1cccnc1 (configuration not stated) | -8.83%
Cc1csc(C2CCCN(C(=O)c3cc(Cl)c[nH]3)C2)n1 (configuration not stated) | -8.21%
c1ccc(CCNC2CCc3ncnn3C2)nc1 (configuration not stated) | -4.03%
CC1(C(=O)N2CCOCC2)CNCCO1 (configuration not stated) | 1.2%
Cc1ccc(CN(Cc2ccncc2)C2CC(C)(C)NC(C)(C)C2)o1 | -12.3%
N#Cc1ccc(C(=O)N2CCn3c(Cn4cccn4)cnc3C2)cc1 | 3.09%
Cn1cc(CN2C[C@@H]3CN(Cc4ccoc4)CCO[C@@H]3C2)cn1 | 6.97%
O=C1C(NCc2ccc3c(c2)CCO3)CCN1Cc1ccccc1 (configuration not stated) | 6.39%
CCCS(=O)(=O)N1C[C@@H]2COC[C@]2(CN2CCOCC2)C1 | 1.86%
O=C1CC[C@H]2[C@H](CCN2C(=O)C2CCOCC2)N1Cc1ccncc1 | -2.7%
CN(C)CC(=O)N1CCc2ncnc(-c3cncnc3)c2CC1 | -2.42%
COC(=O)c1cc(OCC2CCC2)cc(C(=O)NC2CCC(O)CC2)c1 (configuration not stated) | -14.2%
CNc1nc(C(=O)N2C[C@@H]3CC[C@H]2CN(S(C)(=O)=O)C3)cs1 | 0.977%
